This passage reports MIC, hemolysis and Activity results from ChEMBL document CHEMBL5120823, “Feature-Based Molecular Networking Discovery of Bromopyrrole Alkaloids from the Marine Sponge Agelas dispar” (J Nat Prod, 2022).

Structures are written as SMILES. Converted amounts (≈) assume the structure as drawn.

Data set [1] relates to Escherichia coli. Nature of the data set: Antibacterial activity against Escherichia coli ATCC 25922 incubated for 24 hrs by broth microdilution method. It is filed as functional. The procedure, abridged:
(§1)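 CLSI-based broth microdilution. Pure bacterial suspensions were set to 0.5 McFarland (about (1−2) × 10^8 CFU/mL) and diluted to a final inoculum of about 5 × 10^5 CFU/mL. Compounds were tested in 2-fold dilutions from 100 to 0.78 μM and incubated at 35 °C for 24 h. MIC was read as the lowest concentration with no growth visible to the unaided eye.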

The subject of data set [2] is Escherichia coli. Put plainly: Antibacterial activity against ESBL-producing Escherichia coli ATCC 35218 incubated for 24 hrs by broth microdilution method. The class given is functional. The procedure, abridged: as §1
Data set [3] deals with Klebsiella pneumoniae. Put plainly: Antibacterial activity against Klebsiella pneumoniae ATCC 700603 incubated for 24 hrs by broth microdilution method. The class given is functional. The procedure, abridged: as §1
Data set [4] has as its system Klebsiella pneumoniae. Put plainly: Antibacterial activity against carbapenem-resistant Klebsiella pneumoniae id-146/19 incubated for 24 hrs by broth microdilution method. It is filed as functional. The procedure, abridged: (§2)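 CLSI-based broth microdilution. Pure bacterial suspensions adjusted to 0.5 McFarland (about (1−2) × 10^8 CFU/mL), then diluted to a final inoculum of about 5 × 10^5 CFU/mL (5 × 10^4 CFU/well). Compounds were tested in 2-fold dilutions from 100 to 0.78 μM. Plates incubated 24 h at 35 °C. MIC was the lowest concentration with complete growth inhibition by unaided eye, reported in μM.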

Data set [5] relates to Acinetobacter baumannii. Nature of the data set: Antibacterial activity against Acinetobacter baumannii ATCC 19606 incubated for 24 hrs by broth microdilution method. The class given is functional. The procedure, abridged: as §1
For data set [6], the system named is Acinetobacter baumannii. Put plainly: Antibacterial activity against carbapenem-resistant Acinetobacter baumannii id-261/16 incubated for 24 hrs by broth microdilution method. It is filed as functional. The procedure, abridged:
as §2

The subject of data set [7] is Pseudomonas aeruginosa. Nature of the data set: Antibacterial activity against Pseudomonas aeruginosa ATCC 27853 incubated for 24 hrs by broth microdilution method. It is filed as functional. The procedure, abridged: as §1
Data set [8] has as its system Pseudomonas aeruginosa. Put plainly: Antibacterial activity against carbapenem-resistant Pseudomonas aeruginosa S-6065/06 incubated for 24 hrs by broth microdilution method. It is filed as functional. The procedure, abridged:
as §2

Data set [9] relates to Enterococcus faecalis. Nature of the data set: Antibacterial activity against Enterococcus faecalis ATCC 29212 incubated for 24 hrs by broth microdilution method. The class given is functional. The procedure, abridged:
as §1

For data set [10], the system named is Enterococcus faecalis. Nature of the data set: Antibacterial activity against vancomycin resistant Enterococcus faecalis ATCC 51299 incubated for 24 hrs by broth microdilution method. It is filed as functional. The procedure, abridged: as §2
For data set [11], the system named is Staphylococcus aureus. Put plainly: Antibacterial activity against Staphylococcus aureus ATCC 25923 incubated for 24 hrs by broth microdilution method. It is filed as functional. The procedure, abridged:
as §2

Data set [12] relates to Staphylococcus aureus. Nature of the data set: Antibacterial activity against oxacillin-resistant Staphylococcus aureus ATCC 33591 incubated for 24 hrs by broth microdilution method. The class given is functional. The procedure, abridged:
as §2

Data set [13] is described as follows: Hemolytic activity against BALB/c mouse erythrocyte at 100 uM measured after 2 hrs relative to control. It is filed as toxicity, cell-based. To be noted: erythrocytes, read-out: Activity. The procedure, abridged: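 BALB/c mouse erythrocytes, as a 3% suspension in 1× PBS, were exposed to compound at 100 to 6.25 μM for 2 h at 24 °C. Hemolysis was read as supernatant optical density at 570 nm. Distilled water gave maximum hemolysis, and untreated erythrocytes served as the negative control.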

In data set [14] the test system is OVCAR3 (Homo sapiens). Put plainly: Cytotoxicity against human OVCAR3 cells assessed as inhibition of cell viability at 50 uM incubated for 72 hrs by MTT assay relative to control.

With `Nc1nc([C@@H]2c3[nH]c(N)nc3C[C@H](CNC(=O)c3cc(Br)c[nH]3)[C@H]2CNC(=O)c2cc(Br)c[nH]2)c[nH]1`, the minimal inhibitory concentration (MIC) in [1] is 100 µM (≈ 62 µg/mL); in [2] it was 100 µM (≈ 62 µg/mL); in [3], more than 100 µM; in data set [4] it was more than 100 µM; in data set [5], more than 100 µM; in [6], more than 100 µM. For the same compound, the MIC in data set [7] is 50 µM (≈ 31 µg/mL); in data set [8] it was more than 100 µM; in data set [9] it was more than 100 µM; in data set [10], more than 100 µM; in data set [11], more than 100 µM; in [12] it was more than 100 µM. Besides, the hemolysis at 2 h, 100 µM in data set [13] is 2.3%. In addition, in [14], the Activity is recorded as 50%.
On to `Nc1nc([C@@H]2c3nc(N)[nH]c3C[C@H](CNC(=O)c3cc(Br)c(Br)[nH]3)[C@H]2CNC(=O)c2cc(Br)c(Br)[nH]2)c[nH]1`, for which the MIC amounted to 12.5 µM (≈ 9.73 µg/mL) in data set [1]; 12.5 µM (≈ 9.73 µg/mL) in data set [2]; 12.5 µM (≈ 9.73 µg/mL) in data set [3]; 25 µM (≈ 19.5 µg/mL) in [4]; 100 µM (≈ 77.8 µg/mL) in [5]; 100 µM (≈ 77.8 µg/mL) in data set [6]. The minimal inhibitory concentration (MIC) in [7] came out at 25 µM (≈ 19.5 µg/mL); in [8], 25 µM (≈ 19.5 µg/mL); in data set [9], 6.2 µM (≈ 4.82 µg/mL); in data set [10], 6.2 µM (≈ 4.82 µg/mL); in data set [11] it was 6.2 µM (≈ 4.82 µg/mL); in [12], 6.2 µM (≈ 4.82 µg/mL). The hemolysis at 2 h, 100 µM in data set [13] was 0.7%.
Consider `Nc1nc([C@@H]2c3[nH]c(N)nc3C[C@H](CNC(=O)c3cc(Br)c[nH]3)[C@H]2CNC(=O)c2cc(Br)c(Br)[nH]2)c[nH]1` [BROMOAGELIFERIN], for which the MIC in data set [1] was 12.5 µM (≈ 8.74 µg/mL); in data set [2], 25 µM (≈ 17.5 µg/mL); in data set [3], more than 100 µM; in data set [4] it was more than 100 µM; in [5] it was more than 100 µM; in [6] it was 100 µM (≈ 69.9 µg/mL). Also, the MIC in data set [7] is 12.5 µM (≈ 8.74 µg/mL); in [8] it was 50 µM (≈ 35 µg/mL); in data set [9] it was more than 100 µM; in data set [10], more than 100 µM; in data set [11], 12.5 µM (≈ 8.74 µg/mL); in data set [12], 12.5 µM (≈ 8.74 µg/mL). Also, the hemolysis at 2 h, 100 µM in data set [13] turned out to be 1.5%.
